From ChEMBL document CHEMBL4513216, “Probing the Open Global Health Chemical Diversity Library for Multistage-Active Starting Points for Next-Generation Antimalarials” (ACS Infect Dis, 2020)

Assay: Toxicity liver stage against HepG2, at 10uM
Type: cell-based
Set-up: test concentration 10 uM, cell line HepG2-A16-CD81EGFP
Settings: human, HepG2-A16-CD81EGFP cells; read-out: INHIBITION
Outline: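 Uninfected HepG2-A16-CD81EGFP cells, 3 × 10^3 per well, 1536-well, plated on prespotted compound at 10 μM final, parasite-free screening media added to match infected plates; puromycin 10 μM positive, DMSO 0.5% negative; run in parallel with 48 h PbLuc assay at 37 °C, 5% CO2; viability by CellTiter-Glo luminescence, normalized to controls.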

SMILES | cytotoxicity at 10 µM
Fc1ccccc1Sc1ccccc1CNC1=NCCN1 | 12.5%
Cn1c(CN2CCCCC2)cc(=O)c(O)c1CN1CCCCC1 | -2.34%
COC(=O)c1ccc(C2SC(C)=Nc3c2c(=O)[nH]n3C2CCCC2)cc1 (centres undefined) | 6.84%
CN1CCCC(C(=O)N2CCC(Oc3ccc(C#N)cn3)CC2)C1 (centres undefined) | -5.6%
CCS(=O)(=O)NCc1nc(C)cc(N2CCCCC2)n1 | 6.79%
CC1N(CC2CC2)C(=O)COC12CCN(C(=O)c1cccs1)CC2 (centres undefined) | -3.64%
CN(C)c1ccc2c(c1)CN(C(=O)c1c[nH]cn1)C2c1cnco1 (centres undefined) | -0.234%
O=C(c1cc[nH]n1)N1CC[C@@H]2CN(Cc3cccnc3)S(=O)(=O)[C@@H]2CC1 | 12.7%
Cc1noc(C)c1CN1C[C@@H](OCC(=O)N(C)C)[C@H]2OCCC[C@H]21 | 12.1%
OCCCNc1nc(O)c2c(n1)-c1ccccc1CC21CCCCC1 | 11.1%
CC(=O)Nc1ncc(S(=O)(=O)Nc2ccc(C)cc2)s1 | 8.6%
Cc1cc(C)nc(N2CCC(c3ccnc(N(C)C)n3)CC2)n1 | 21.1%
CN(C)c1nccc(C2CCN(c3ncccn3)CC2)n1 | 0.59%
c1cc(CNc2ncc(-c3cnccn3)c(C3CC3)n2)ccn1 | 24%
CCn1ccc(-c2cc(NCCCOc3cccc(C)c3)nc(C)n2)n1 | -5.65%
O=C(NC1CC1)C1(Cc2ccccc2-c2ccncc2)CCOCC1 | -3.83%
Cc1ncsc1-c1nnc(C2CCN(Cc3ccc(Cl)cc3)CC2)o1 | -4.41%
c1nc2c(c(NC3CCc4ncnn4C3)n1)CCC2 (centres undefined) | -40.7%
Cc1noc(C2CCCN(C(=O)c3scnc3Cl)C2)n1 (centres undefined) | 17.2%
O=C(NC1CCN(CC2CC2)C1)N1CCC(OC2CCCCC2)CC1 (centres undefined) | 4.75%
COc1ccc(CNCc2cc(Br)c3c(c2)OCO3)cc1 | 12.1%
Cc1nn(C)c(C)c1S(=O)(=O)NCC1(C(N)=O)CCOCC1 | 14.9%

SMILES | cytotoxicity at 10 µM
c1cc2c(cc1CSCc1noc(C3CC3)n1)OCCO2 | 10.4%
N#Cc1cccn(CCOc2ccc(Cl)cc2)c1=O | 18.6%
COc1cc(CNCCn2cc(C)cn2)c2c(c1)CC(C)O2 (centres undefined) | 19.1%
COc1cc(CNCCn2cccn2)c2c(c1)CC(C)O2 (centres undefined) | 13.7%
CC(NC(=O)COc1cccc[n+]1[O-])C1CC1 (centres undefined) | -6.66%
O=C(Nc1ccc(Cl)cn1)C1CCCN(CCc2ccncc2)C1 (centres undefined) | -8.87%
CC(C)(C)C(=O)Cn1nc(C2CC2)cc(C(F)(F)F)c1=O | -8.06%
CN(c1ccc(CNC(=O)c2c[nH]c(=O)c(Cl)c2)cc1)C1CCCCC1 | 88.9%
Cc1ccc(NC(=O)NCC2(N3CCOCC3)CCSC2)c(C)c1 (centres undefined) | 1.15%
COCc1noc(C2(c3ccc(F)cc3)CCC2)n1 | 5.93%
Cc1cc(C(=O)NCc2ccccc2CN(C)Cc2ccco2)on1 | 3.57%
Cc1ccc(CC(=O)NC(C)C(=O)N2CCS(=O)(=O)CC2)s1 (centres undefined) | 11.2%
CCOCCN1CCN(Cc2nnc(C3CC3)o2)CC1C (centres undefined) | 12.9%
CCc1noc(C(C)N(C)CC(=O)Nc2ccc(Br)cc2C)n1 (centres undefined) | 19.6%
CCOc1cc(CN(C)CCCC#N)ccc1OC(F)F | -10.3%
Cc1noc(CN2CC=C(c3c[nH]c4ncccc34)CC2)n1 | 44.7%
O=C(c1[nH]nc(C2CC2)c1Cl)N1CCN(S(=O)(=O)c2ccccc2)CC1 | 16%
CC(NCc1cnc(C2CCC2)s1)c1cccc(-n2cccn2)c1 (centres undefined) | 2.34%
COc1cc(NCc2ncc[nH]2)ccc1Br | 11.2%
Cc1cnn(CC2CCCN2c2ncnc3ccccc23)c1 (centres undefined) | 46.8%
NC(=O)CCSc1ccccc1NCc1ccc(Cl)s1 | 7.74%
CC(C)(C)c1nc(CNc2ccccc2SCCC(N)=O)cs1 | 23.5%

SMILES | cytotoxicity at 10 µM
c1ccc(CNc2ccccc2N2CCCC2)nc1 | 10.9%
CN(Cc1cnccn1)S(=O)(=O)c1ccc(C(F)(F)F)nc1 | -9.77%
CCCN(C)CC1CCN(c2ccc(Br)c(C)n2)C1 (centres undefined) | 14.8%
Cc1cc(C2CCCN(CC(=O)Nc3nc4c(s3)CCC4)C2)n[nH]1 (centres undefined) | -44.2%
Cc1ccc(CN2C[C@H](NC(=O)c3nccn3C)[C@H]3OCCC[C@H]32)o1 | -85%
O=C(NCC1CC1)c1cc2c(s1)CCN2c1ncccn1 | -101%
Cc1ccc(CN2CCCC3(CCN(Cc4ccc(C)o4)C3)C2)o1 (centres undefined) | -107%
CC1=N[C@@]2(CC[C@@H]3CN(C(=O)NCc4cccc(F)c4)C[C@@H]32)C(=O)N1 | -73.4%
CN1CCN(Cc2noc(CCc3nc(-c4ccccc4)no3)n2)CC1 | 6.41%
CSCC[C@@H](CO)Nc1ccc(-c2nc(-c3ccccc3F)no2)cn1 | 9.74%
O=C1O[C@@H]2CN(c3ccncc3)C[C@@H]2N1CCCc1ccc(F)cc1 | -3.73%
CCOC(=O)c1ccc(N2CCN(Cc3c(C)nn(C)c3Cl)CC2)nc1 | 20.5%
Cc1nc(NCc2noc(C3CCCO3)n2)c2sccc2n1 (centres undefined) | 50.2%
O=C(NCc1cccnc1N1CCCC(O)C1)c1ccsc1 (centres undefined) | 14.3%
Cc1nc(CNCc2cccnc2Oc2ccc(C)c(F)c2F)c[nH]1 | 6.87%
FC(F)Oc1ccccc1CN1CCCC(c2nccn2CC2CC2)C1 (centres undefined) | 6.64%
C[C@H](c1ccc(F)cc1)n1c(C2CCN(C)CC2)n[nH]c1=O | 9.93%
CCN1CCCC(CN(C)c2nccc(-c3ccc(C)nc3C)n2)C1 (centres undefined) | -13.5%
CC(C)[C@H]1CN(c2ccncc2)C[C@@H]1NS(=O)(=O)N(C)C | 4.56%
O=C(c1scc2c1OCCO2)N1CCOC(CCc2ccccc2)C1 (centres undefined) | 10.5%
CN(C)C1CCN(c2cc(-c3ccccc3)nc3ccnn23)C1 (centres undefined) | -53.5%
CN(C)C(=O)CN1CCCN(CC2CCOc3ccccc3C2)CC1 (centres undefined) | -3.42%

SMILES | cytotoxicity at 10 µM
Cn1cnnc1CC1CCN(Cc2nn(C)c3cccc(Cl)c23)CC1 | -1.62%
COC[C@]1(O)CCN(C(=O)c2ccc(CN(C)C)o2)CC1(C)C | 4.35%
Cc1nn(C)cc1-c1ccnc(N(C)Cc2cnn(C)c2)n1 | 19.9%
CN(Cc1cccc(OCCO)c1)Cc1cccc2ncccc12 | 26%
CSc1nccc(N2CCC(NCc3ccc4nsnc4c3)CC2)n1 | 28.3%
Cc1nc(C)c(C(=O)N2C[C@@H](C(=O)O)[C@H](C3CC3)C2)s1 | 7.53%
Cc1cccc2sc(NC(=O)CN3CCCC(O)(CO)C3)nc12 (centres undefined) | 16.9%
Cc1[nH]c2c(C)ccc(C)c2c1CC(=O)NCC(O)c1cccnc1 (centres undefined) | -2.11%
CCCN(CC)C(=O)c1cc(Cn2c(C)nc3ccccc32)[nH]n1 | 36.7%
CSCc1ccc(N2CCC(C(O)Cc3ccccc3)CC2)nc1 (centres undefined) | 2.45%
CC1(C)CN(C(=O)c2ncc(F)cc2F)CCC1(O)CN1CCOCC1 (centres undefined) | -8.37%
Cc1nn(C)c2nc(N3CCC(C(O)Cc4ccccc4)CC3)sc12 (centres undefined) | 28.2%
Cc1nc(-c2cn(CCN)nn2)n(-c2ccc(C(F)(F)F)cc2)n1 | -1.77%
CC(C)c1nc(CN(C)Cc2cnc(N3CCOCC3)nc2)no1 | 10.1%
COc1ccccc1N1CCN(C(=O)c2ccnc(N(C)C)c2)CC1 | 84.2%
COc1cc(C(=O)Nc2nc(C)no2)cc(Cl)c1OC | -4.29%
Cc1noc(C)c1C(=O)NCc1ccc(N2CCC(C)CC2)nc1 | 8.43%
Cc1cnn(CC2CN(Cc3nc4ccccc4s3)CCO2)c1 (centres undefined) | 0.639%
O=C1NCCN1C1CCCN(Cc2coc(-c3ccc(F)cc3)n2)C1 (centres undefined) | 8.63%
CC(C)c1n[nH]c(C(=O)Nc2ccncc2)c1Br | 12.6%
Cc1cccc(NC2CCN(C(=O)Nc3cccc4[nH]ccc34)CC2)n1 | -6.85%
CCOc1ccc(CN2CCN(C(=O)c3ccc(C)n3C)CC2)cc1 | 19.2%

SMILES | cytotoxicity at 10 µM
CC(Cn1cccn1)NC(=O)N1CCN(Cc2cccnc2)CC1 (centres undefined) | -18.2%
Cc1cc(C[C@@H]2CCC[C@H]2NCc2ccccc2F)on1 | -6.19%
CC1(C)CC(N(Cc2cccnc2)Cc2cccc(F)c2)CC(C)(C)N1 | -6.41%
Clc1ccc(C2(CNC3=NCCN3)CCCCC2)cc1 | 38.2%
c1cncc(-c2ccc3c(c2)C2(CC3)CCN(c3nncs3)CC2)c1 | 13.1%
Cn1cnc(S(=O)(=O)N2C[C@H]3CN(Cc4ccccn4)C[C@H]3C2)c1 | 4.26%
CN(C)C(=O)[C@@]12CCO[C@@H]1CCN(Cc1ccc3c(c1)OCO3)C2 | 0.863%
CC(C)N1CCOCC2(CCCN(C(=O)c3cncn3C)C2)C1 (centres undefined) | -1.09%
Cc1nc2c(cc1C(=O)O)CCN(CC1CC1)CC2 | -154%
CCOC(=O)[C@]12CCCN(Cc3nccs3)C[C@H]1CN(C(C)C)C2 | -8.81%
COCCC1COC2(CCN(C(=O)c3ccncc3)CC2)C1 (centres undefined) | -74.9%
COCCN1CC2(CCOCC2)c2cc(NC(=O)C3CC=CC3)ccc21 | -109%
COCCN1CCc2cc(C(=O)NC(C)C)c(NCC(C)C)nc2CC1 | -163%
c1ccc(COC[C@@H]2CCC[C@]23CN(Cc2nccs2)CCO3)nc1 | -65.4%
O=C1CC2(CCCCN2C(=O)c2ccco2)CN1c1cccnc1 (centres undefined) | -1.69%
CC1=N[C@@]2(CC[C@@H]3CN(CC4CC4)C[C@@H]32)C(=O)N1CC(C)C | -84%
c1cc(CNCc2ccc(-n3cncn3)nc2)cc(OC2CCCC2)c1 | 2.3%
Cc1cccc(CN2C[C@@H]3OCCN(c4ccnc(N(C)C)n4)[C@@H]3C2)c1 | -94.9%
CCOCCN1CCN(C=C2NN=C(c3occc3C)O2)CC1CC (centres undefined) | -50.3%
Cc1[nH]n(C)c2nc(=O)cc(C(F)(F)C(F)(F)F)c1-2 | -2.22%
NC1CCC(Nc2nccc(CCC(F)(F)F)n2)CC1 (centres undefined) | -15%
